We go through one compound from ChEMBL document CHEMBL4138315, “Synthesis and Evaluation of a Novel Bivalent Selective Antagonist for the Mu-Delta Opioid Receptor Heterodimer that Reduces Morphine Withdrawal in Mice” (J Med Chem, 2018).

The target in one test is Mu-type opioid receptor (Homo sapiens, UniProt P35372). The experiment in a line: Displacement of [3H]-diprenorphine from human MOR expressed in CHO cell membranes after 80 mins by scintillation counting analysis. As to conditions: cho. The procedure, abridged: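 Competition binding on MOR-, DOR- or MDOR-CHO membranes used a fixed 3H-diprenorphine level against competitor concentration curves; 30°C, 80 min, GF/B filtration, scintillation counting. Nonspecific binding defined with 500 nM each DMT-Tic-Ala-OH and CTAP. Ki was derived from IC50 and the 3H-diprenorphine KD in each line; MDOR data fitted with a 2-site model. N = 3-4, mean ± SEM.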
Sequence of Mu-type opioid receptor (P35372 whole entry): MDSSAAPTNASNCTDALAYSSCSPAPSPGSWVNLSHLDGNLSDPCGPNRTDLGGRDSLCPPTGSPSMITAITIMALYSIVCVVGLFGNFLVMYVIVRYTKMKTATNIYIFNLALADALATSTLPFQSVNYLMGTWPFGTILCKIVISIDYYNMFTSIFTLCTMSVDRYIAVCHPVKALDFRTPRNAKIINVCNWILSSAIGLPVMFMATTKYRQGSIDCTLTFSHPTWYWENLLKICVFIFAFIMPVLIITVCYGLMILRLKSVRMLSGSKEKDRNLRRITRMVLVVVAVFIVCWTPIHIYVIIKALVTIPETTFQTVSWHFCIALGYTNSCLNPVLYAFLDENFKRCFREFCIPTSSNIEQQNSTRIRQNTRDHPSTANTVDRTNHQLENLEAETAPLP

The target of test [1] is Delta-type opioid receptor (Homo sapiens, UniProt P41143). As to the kind of experiment: Antagonist activity at human DOR expressed in CHO cell membranes assessed as inhibition of CYM51010-induced [35S]-GTPgammaS binding preincubated for 5 mins followed by CYM51010 and [35S]-GTPgammaS addition measured after 80 mins. It counts as functional. The conditions noted are these: cho. The gist of the method: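 Membranes from CHO cells stably expressing human opioid receptor (N-terminal tagged) were preincubated 5 min with antagonist concentration curves, then given 1 µM CYM51010 and 0.1 nM 35S-GTPγS; 30°C, 80 min, GF/B filtration, scintillation counting. Normalized to CYM51010 alone (100%) and vehicle (0%). Fits: 1-site for MOR/DOR (IC50), 2-site for MDOR (IC50HIGH). N = 3-4, duplicate, mean ± SEM.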
Sequence of Delta-type opioid receptor (P41143 whole entry): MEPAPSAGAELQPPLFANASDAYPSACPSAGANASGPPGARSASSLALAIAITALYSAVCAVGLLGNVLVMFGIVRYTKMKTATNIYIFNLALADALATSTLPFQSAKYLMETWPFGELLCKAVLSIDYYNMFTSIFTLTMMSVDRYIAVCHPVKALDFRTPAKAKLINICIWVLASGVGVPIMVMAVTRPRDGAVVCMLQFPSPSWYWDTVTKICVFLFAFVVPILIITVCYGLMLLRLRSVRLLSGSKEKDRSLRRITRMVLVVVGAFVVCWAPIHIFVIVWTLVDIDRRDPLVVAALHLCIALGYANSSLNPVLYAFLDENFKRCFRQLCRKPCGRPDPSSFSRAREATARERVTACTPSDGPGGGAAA

Test [2] deals with Opioid receptors; mu & delta (Homo sapiens, UniProt P41143+P35372). As to the kind of experiment: Antagonist activity at human mu-delta opioid receptor heterodimer expressed in CHO cell membranes assessed as inhibition of DAMGO-induced [35S]-GTPgammaS binding preincubated for 5 mins followed by DAMGO and [35S]-GTPgammaS addition measured after 80 mins. It counts as functional. The gist of the method: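 MDOR-CHO membranes were preincubated 5 min with antagonist concentration curve, then 1 µM DAMGO and 0.1 nM 35S-GTPγS were added. Incubated 30°C, 80 min; filter harvest, scintillation counting. Normalized to agonist alone and vehicle. N = 3 independent experiments in duplicate.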

The target in test [3] is Kappa-type opioid receptor (Homo sapiens) (UniProt P41145). The experiment in a line: Antagonist activity at human KOR expressed in CHO cell membranes assessed as inhibition of U50488-induced [35S]-GTPgammaS binding preincubated for 5 mins followed by U50488 and [35S]-GTPgammaS addition measured after 80 mins. It counts as functional. The gist of the method:
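KOR-CHO membranes (human receptor, N-terminal tag), antagonist concentration curve preincubated 5 min, then 1 µM U50,488 plus 0.1 nM 35S-GTPγS added. Incubated 30°C, 80 min; filtration and scintillation counting. Vehicle 0.1% DMSO in assay buffer with 0.1% BSA. Normalized to agonist alone (100%) and vehicle (0%). One-site curve fit; N = 3 independent experiments in duplicate.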

The test system of test [4] is Mus musculus. The experiment in a line: Antinociceptive activity in icv dosed CD1 mouse assessed as reduction in Deltorphin-2-induced nociception pretreated for 5 mins followed by Deltorphin-2 injection measured up to 2 hrs by tail flick assay. It counts as functional.
Test [5] relates to Mus musculus. As to the kind of experiment: Antinociceptive activity in CD1 mouse assessed as reduction in DSLET-induced nociception up to 10 nmol, icv pretreated for 5 mins followed by DSLET injection measured up to 2 hrs by tail flick assay. The class given is functional, organism-based.
The test system of test [6] is Mus musculus. As to the kind of experiment: Reduction in morphine dependence expression in acute morphine dependence ICR mouse model assessed as inhibition of naloxone-precipitated jumping behavior at 1 nmol, icv administered 5 mins prior to naloxone injection measured up to 20 mins relative to control. The class given is functional. Details: scale not given: the % may be the effect or the level left. The procedure, abridged:
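Acute dependence: morphine 100 mg/kg sc, then naloxone 10 mg/kg ip 4 h later. 1 nmol icv or vehicle given 5 min before naloxone; one control arm had no naloxone. Mice observed 20 min in plexiglass cylinders; jumps counted, then urine and feces weighed.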

SMILES strings stand for the structures. Calls of active or inactive are those of the source. The rule behind the calls is not given here.

Sequence of Kappa-type opioid receptor (Homo sapiens) (P41145 whole entry): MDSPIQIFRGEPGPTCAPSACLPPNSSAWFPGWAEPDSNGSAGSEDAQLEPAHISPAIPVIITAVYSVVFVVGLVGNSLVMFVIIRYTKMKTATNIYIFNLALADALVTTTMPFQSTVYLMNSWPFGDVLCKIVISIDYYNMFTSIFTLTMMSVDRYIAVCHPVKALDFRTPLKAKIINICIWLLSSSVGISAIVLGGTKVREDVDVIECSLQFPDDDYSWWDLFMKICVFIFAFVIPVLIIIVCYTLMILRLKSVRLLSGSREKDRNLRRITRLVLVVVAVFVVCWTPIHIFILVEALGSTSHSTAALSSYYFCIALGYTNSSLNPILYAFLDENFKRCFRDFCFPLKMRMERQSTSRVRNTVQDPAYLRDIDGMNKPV

In turn, `N[C@@H](Cc1ccc(O)cc1)C(=O)N1Cc2ccccc2C[C@@H]1C(=O)NCC(=O)NCCCCC(=O)N[C@H](CCCCNC(=O)CCCCNC(=O)CNC(=O)[C@@H](Cc1cccc2ccccc12)NC(=O)[C@H](Cc1ccccc1)NC(=O)[C@@H]1CCCN1C(=O)[C@@H](N)Cc1ccc(O)cc1)C(=O)O` had a Ki at Mu-type opioid receptor of more than 1000 nM. Moreover, the results for the IC50 in test [1] and in test [2] were 76 nM and 153 nM, respectively. Also, the inhibition entry in test [3] was “inactive”. Also, the A50 in the test on Mus musculus [4] turned out to be 7.77 nmol. The Activity result with Mus musculus [4] was “Dose-dependent effect”; with Mus musculus [6] it was 53.2%. In addition, the result with Mus musculus [5] was inactive.
